Assay outcomes deposited in PubChem by Johns Hopkins Ion Channel Center.
TRPC4 potent = allosterically enhances the mouse TRPC4 cation channel. Q9QUQ5. HEK293 TRPC4beta/mu-opioid, DAMGO EC20, Fluo-4 Ca2+ flux; stronger effect = higher value. B-score at 10 µM. hit rate 0.42% among 310,000. AID 2227;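 active means B-score of calcium response area above 5 SD of library B-scores, with initial fluorescence ratio within 5 SD of library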;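 further: B-score of integrated fluorescence ratio over time as area under calcium response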
Target sequence (Q9QUQ5 whole entry, looked up): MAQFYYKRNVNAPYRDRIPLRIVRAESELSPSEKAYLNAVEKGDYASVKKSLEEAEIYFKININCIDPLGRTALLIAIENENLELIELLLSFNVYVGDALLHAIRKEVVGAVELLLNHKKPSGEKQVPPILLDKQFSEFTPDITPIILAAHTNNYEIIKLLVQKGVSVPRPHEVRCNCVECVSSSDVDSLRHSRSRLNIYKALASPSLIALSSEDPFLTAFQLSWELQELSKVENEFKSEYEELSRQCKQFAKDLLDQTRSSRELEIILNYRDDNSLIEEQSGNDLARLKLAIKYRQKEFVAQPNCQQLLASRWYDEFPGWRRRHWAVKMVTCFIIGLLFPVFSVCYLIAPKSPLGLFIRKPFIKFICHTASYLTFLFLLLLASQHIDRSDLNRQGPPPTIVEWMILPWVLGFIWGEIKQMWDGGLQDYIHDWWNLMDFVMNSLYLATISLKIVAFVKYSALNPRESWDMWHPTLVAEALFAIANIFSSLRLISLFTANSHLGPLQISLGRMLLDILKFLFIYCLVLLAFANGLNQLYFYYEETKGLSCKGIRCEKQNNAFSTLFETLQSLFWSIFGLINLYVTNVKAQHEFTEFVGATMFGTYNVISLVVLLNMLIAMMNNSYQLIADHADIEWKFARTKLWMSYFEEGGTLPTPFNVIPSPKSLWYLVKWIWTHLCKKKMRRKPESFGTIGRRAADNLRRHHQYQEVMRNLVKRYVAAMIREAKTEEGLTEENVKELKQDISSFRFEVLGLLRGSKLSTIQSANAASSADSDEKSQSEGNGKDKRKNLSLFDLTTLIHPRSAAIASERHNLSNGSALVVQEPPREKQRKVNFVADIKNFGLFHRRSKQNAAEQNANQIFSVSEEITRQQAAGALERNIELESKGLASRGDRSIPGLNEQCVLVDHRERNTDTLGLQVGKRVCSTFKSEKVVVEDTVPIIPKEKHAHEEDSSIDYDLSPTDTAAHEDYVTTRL
TRPC4 block = TRPC4 (mouse) channel inhibition. hit rate 0.39% among 300,000. HEK293 TRPC4beta/mu-opioid, DAMGO-evoked Fluo4 calcium flux; stronger effect = lower value. B-score at 10 µM. Q9QUQ5;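 active means B-score over 3 SD under the library average, no early fluorescence shift, positive overall ratio signal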
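Assay system: HEK293 cells with stable TRPC4beta plus mu-opioid receptor expression; Probe or stimulus: DAMGO in two steps, submaximal then maximal; Dosing: single-point compound dosing; Measured by: Fluo4 calcium-dye fluorescence, kinetic read; Read-out basis: B score from integrated Fluo4 fluorescence ratio.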
TRPC6 inhibitor = inhibitors of mouse TRPC6 channel; Q61143; HEK293-TRPC6, membrane potential dye, ACh-evoked depolarization; stronger effect = lower value; B-score at 10 µM; hit rate 1.1% among 310,000;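 active means B-score under library mean minus 3 SD, initial fluorescence not abnormally high, positive integrated signal ratio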;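 further: B-score derived from integrated fluorescence ratio over the kinetic read; more negative B-score means stronger inhibition of depolarization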
TRPC4 agonist = activators of mouse TRPC4 channel. Q9QUQ5. hit rate 0.49% among 310,000. B-score at 10 µM. HEK293 TRPC4beta/mu-opioid, Fluo4 calcium fluorescence; stronger effect = higher value;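 active means B-score above 5 SD of library B-scores, and initial fluorescence ratio not above library mean plus 5 SD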;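 further: positive B-score marks a calcium rise read as TRPC4 activation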
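System – HEK293 cells stably co-expressing mouse TRPC4beta and mu-opioid receptor · Signal – Fluo4 calcium-sensitive dye fluorescence, kinetic, 1 Hz baseline · Benchmarks – buffer (low) and maximal DAMGO (high) · Read-out – B score of integrated fluorescence ratio per well · Incubation – dye loading 45 min room temperature, 110 s kinetic read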
TRPC6 activator = activates the mouse TRPC6 cation channel. HEK293-TRPC6 membrane potential dye fluorescence; stronger effect = higher value. hit rate 0.13% among 310,000. AID 2550. Q61143. B-score at 10 µM;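 active means B-score of the integrated fluorescence ratio above library mean plus 3 SD, and starting fluorescence ratio within library mean plus 5 SD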;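 further: higher score means more depolarization so channel activation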
TRPC4 spec 2 = second check of whether TRPC6 inhibitors also affect mouse TRPC4 | HEK293 TRPC4/MOR, membrane potential dye fluorescence; channel activated by saturating DAMGO dose | hit rate 42% among 920 | inhibition, % at 10 µM | AID 2776 | shares compounds with TRPC6 inhibitor;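 active means compounds whose fluorescence signal differed from control wells by over 3 SD, either direction, in both duplicate plates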
TRPC4 spec = tests whether TRPC6 inhibitors also affect mouse TRPC4; activity change, negative = inhibition, % at 10 µM; hit rate 61% among 920; HEK293 TRPC4/mu-opioid, membrane potential fluorescence; shares compounds with TRPC6 inhibitor;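 active means rise or fall in signal beyond 3 SD of buffer-only wells in both replicate plates, either sign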;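 further: integrated kinetic ratio of fluorescence range over baseline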
HEK293 MPD ctr 2-1 = second check of TRPC6 inhibitor effects in parental HEK293 cells; shares compounds with TRPC6 inhibitor; parental HEK293 membrane potential dye fluorescence; maximal acetylcholine challenge after compound addition; hit rate 31% among 920; signal change vs control, % at 10 µM; AID 2779;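 active means membrane potential signal moving either way by over 3 SD of the maximum-effect control, in both duplicate plates, meaning non-specific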
HEK293 MPD ctr-1 = counter-screen for TRPC6 inhibitors: effect in parental HEK293 cells | shares compounds with TRPC6 inhibitor | parental HEK293 membrane potential dye fluorescence | membrane potential signal change, % at 10 µM | hit rate 60% among 920;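 active means membrane potential signal shifting up or down by more than 3 SD of buffer-only wells, on both duplicate plates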
HEK293 MPD ctr-2 = checks TRPC6 modulator effects in parental HEK293 cells | shares compounds with TRPC6 inhibitor | membrane potential dye fluorescence | membrane potential signal change, % at 10 µM | hit rate 51% among 2,400;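 active means membrane potential signal moves up or down beyond 5 SD from buffer-only wells, on both duplicate plates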
HEK293 MPD ctr 2-2 = second counter-screen for TRPC6 modulators: effect in parental HEK293 cells | shares compounds with TRPC6 inhibitor | membrane potential dye fluorescence; after compound, maximal acetylcholine stimulation | inhibition, % at 10 µM | hit rate 14% among 2,400;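 active means membrane potential signal drops by more than 5 SD from the mean control signal, in both duplicate plates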;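 further: plate controls were acetylcholine ECmax control wells for no effect and buffer only wells for full effect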
TRPC4 ctr mod = selectivity of TRPC6 modulators against mouse TRPC4; shares compounds with TRPC6 inhibitor; HEK293 TRPC4/mu-opioid, membrane potential fluorescence; percent change from control (negative = decrease, positive = increase), % at 10 µM; hit rate 69% among 2,400; AID 488927;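 active means membrane potential signal moved up or down beyond 5 SD of buffer control wells, in both duplicate plates, actives on both sides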;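 further: plate controls were assay buffer wells for no effect and DAMGO maximal-effect wells for full effect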
TRPC4 ctr inh 2 = second check of whether TRPC6 modulators also affect mouse TRPC4; HEK293 TRPC4/mu-opioid, membrane potential dye fluorescence; stimulated with maximal-effect DAMGO; inhibition, % at 10 µM; shares compounds with TRPC6 inhibitor; hit rate 55% among 2,400;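 active means drop in membrane potential signal beyond 5 SD of the control wells in both duplicate plates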;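 further: TRPC4 counter screen for TRPC6 hits run under conditions tuned for TRPC6 not TRPC4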
TRPC6 block conf = mouse TRPC6 inhibitor confirmation; AID 488960; hit rate 43% among 3,300; shares compounds with TRPC6 inhibitor; inhibition, % at 10 µM; HEK293-TRPC6, membrane potential dye, ACh-evoked depolarization;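 active means fluorescence ratio falls more than 5 SD below the full-stimulation control mean, in both duplicate runs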;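 further: integrated fluorescence ratio of peak minus minimum over baseline after agonist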
TRPC6 act confirm = confirmation of mouse TRPC6 activators. shares compounds with TRPC6 inhibitor. HEK293-TRPC6 membrane potential dye fluorescence, FDSS. activation, % at 10 µM. hit rate 11% among 2,800. AID 488961;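 active means ratio signal rise beyond 5 SD above unstimulated control wells' mean, seen in both duplicate runs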;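 further: plate controls were buffer EC0 wells for no effect and acetylcholine ECmax response for full effect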
* marks the source's active call; other numbers are inactive results; i = inactive; . = no result shown. Rows were chosen to be rich in hits. Some 2.3% of all compounds tested hit in one or more screens of this group.

SMILES	TRPC4 potent	TRPC4 block	TRPC6 inhibitor	TRPC4 agonist	TRPC6 activator	HEK293 MPD ctr-2	HEK293 MPD ctr 2-2	TRPC4 ctr mod	TRPC4 ctr inh 2	TRPC6 block conf	TRPC6 act confirm	others
NC(=O)N/N=C/c1coc2ccc3ccccc3c2c1=O	i	i	-5*	i	i	-62%*	i	-16%*	i	i	i
O=C(CN1CCCCC1)N1c2ccccc2CCc2ccccc21	i	i	-6.5*	i	i	100%*	i	17%*	i	i	.
Clc1ccc(CN2C3=NCCCN3c3ccccc32)cc1	i	i	i	i	i	.	.	.	.	.	.
CCOC(=O)c1c[nH]c2c(Cl)ccc(Cl)c2c1=O	i	i	-6.1*	i	i	-324%*	i	-39%*	43%*	i	i
CN1CCN(c2nc3c(c(=O)n(C)c(=O)n3C)n2CCSc2nnnn2-c2ccccc2)CC1	i	i	-7.3*	i	i	-114%*	100%*	-41%*	56%*	50%*	i
CC(=O)c1ccc(NC(=S)NC(C)c2ccc(Cl)cc2Cl)cc1 (stereo unspecified)	i	i	i	i	i	.	.	.	.	.	.
CC(SCc1ccccc1)C(=O)NN=C1CCN(C)CC1 (stereo unspecified)	i	i	i	i	i	.	.	.	.	.	.
CCOc1cc(S(=O)(=O)NCCCn2ccnc2)ccc1Cl	i	i	i	i	i	.	.	.	.	.	.
CN(C)CCN(C(=O)c1cccs1)c1nc2cc3c(cc2s1)OCCO3	i	i	-8*	i	i	.	.	.	.	96%*	i	TRPC4 spec 2=44%*;TRPC4 spec=-18%*;HEK293 MPD ctr 2-1=i;HEK293 MPD ctr-1=-230%*
CCN(CC)CCNC(C(=O)Nc1cccc(C(C)=O)c1)c1ccccc1 (stereo unspecified)	i	i	-6.8*	i	i	i	i	i	i	i	i
CN(CCCNC(=O)c1cccn2c(=O)c3ccccc3nc12)Cc1ccccc1	i	i	-6.3*	i	i	-136%*	i	-32%*	62%*	46%*	i
O=[N+]([O-])c1ccc(S(=O)(=O)N2CCN(C3CCN(Cc4ccccc4)CC3)CC2)cc1	i	i	-5.9*	i	i	i	i	i	38%*	i	i
CCOC(=O)N1CCN(C(=O)Cn2nc(-c3ccc(Cl)cc3)ccc2=O)CC1	i	i	-6.8*	i	i	.	.	.	.	57%*	.	TRPC4 spec 2=i;TRPC4 spec=0.5%*;HEK293 MPD ctr 2-1=i;HEK293 MPD ctr-1=2.3%*
O=C(C1CCCN(Cc2ccccc2F)C1)N1CCCCC1 (stereo unspecified)	i	i	i	i	i	.	.	.	.	.	.
Clc1ccccc1-c1ccc(CN2CCN(c3ccccc3)CC2)o1	i	i	i	i	i	.	.	.	.	.	.
Cc1cccc(-c2nc(=S)c3c(n2Cc2ccco2)CCCC3)c1	i	i	-6.3*	i	i	184%*	i	42%*	i	i	.
Cc1ccc(C2(c3ccc(C)cc3)CC2C(=O)NC(C)C)cc1 (stereo unspecified)	i	i	i	i	i	.	.	.	.	.	.
COc1ccccc1N1CC(O)=C(c2nc3ccccc3c(=O)[nH]2)C1=N	i	i	-5*	i	i	i	i	9.0%*	i	i	.
N#CC1=C(N)OC2=C(CC/C2=C\c2ccccc2)C1c1ccccc1 (stereo unspecified)	13*	i	i	i	27*	576%*	i	21%*	i	i	48%*
CN(Cc1ccco1)S(=O)(=O)c1csc(C(N)=O)c1	i	i	i	i	i	.	.	.	.	.	.
COC(=O)c1cc(COc2ccc3c(c2)oc(=O)c2ccccc23)c(C)o1	i	i	i	i	i	.	.	.	.	.	.
O=C(Nc1ccc(Br)cc1Cl)c1ccc2c(=O)n3c(nc2c1)CCC3	i	i	i	i	i	.	.	.	.	.	.
CCN(CC)CCN(C(=O)C1=COCCO1)c1nc2cc(C)cc(C)c2s1	i	i	-6.7*	i	i	.	.	.	.	i	i	TRPC4 spec 2=44%*;TRPC4 spec=i;HEK293 MPD ctr 2-1=i;HEK293 MPD ctr-1=0.6%*
CCOC(=O)c1cc2cc([N+](=O)[O-])ccc2oc1=O	i	i	i	i	i	.	.	.	.	.	.
COc1ccccc1N1CCN(Cc2ccc(O)c3ncccc23)CC1	i	i	-7.6*	i	i	.	.	.	.	i	i	TRPC4 spec 2=i;TRPC4 spec=i;HEK293 MPD ctr 2-1=i;HEK293 MPD ctr-1=i
CN(CC(=O)Nc1cccc(F)c1)C(=O)c1ccc(N2CCOCC2)c([N+](=O)[O-])c1	i	i	-7*	i	i	i	i	92%*	76%*	i	i
Clc1cccc(OCCCn2ccnc2)c1	i	i	i	i	i	.	.	.	.	.	.
c1ccc2c(NCC3CCCO3)nc(N3CCCCC3)nc2c1 (stereo unspecified)	i	i	i	i	i	.	.	.	.	.	.
